Experimental data taken from ChEMBL document CHEMBL4229352, “Synthesis, antileishmanial activity and mechanism of action studies of novel β-carboline-1,3,5-triazine hybrids” (Eur J Med Chem, 2018).
Calls of active or inactive are those of the source. The rule behind the calls is not given here.

Key:
Leishmania amazonensis [1] = test: Antileishmanial activity against promastigote forms of Leishmania amazonensis after 72 hrs by XTT/PMS dye based spectrophotometric analysis; assay type: functional, organism-based
Method in brief: (§1)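 Log-phase parasites (promastigotes 48 h, axenic amastigotes 72 h) plated at the printed density with increasing compound concentrations; 72 h at 25 °C (promastigotes) or 32 °C (axenic amastigotes). XTT/PMS (0.5 and 0.3 mg/mL) added in the dark, absorbance at 450 nm after 4 h; IC50 versus negative control by regression. Mean ± SD of at least three independent experiments.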

Leishmania amazonensis [2] = test: Antileishmanial activity against promastigote forms of Leishmania amazonensis MHOM/BR/75/Josefa after 72 hrs by haemocytometry; assay type: functional, organism-based
Leishmania amazonensis [3] = test: Antileishmanial activity against axenic amastigote forms of Leishmania amazonensis MHOM/BR/75/Josefa after 72 hrs by haemocytometry; assay type: functional, organism-based
[4] = Cytotoxicity against mouse J774A1 cells assessed as reduction in cell viability after 48 hrs by MTT assay; assay type: cell-based, J774.A1
Method in brief: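 J774-A1 macrophages in RPMI 1640 with 10% FBS, plated and left 24 h at 37 °C, 5% CO2. Supernatant then replaced by increasing compound concentrations for 48 h. After a PBS wash, MTT (2 mg/mL) was added for 4 h at 25 °C in the dark, formazan dissolved in DMSO, absorbance read at 570 nm. CC50 by regression versus negative control; at least three experiments.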

[5] = Selectivity index, ratio of CC50 for mouse J774A1 cells to IC50 for promastigote forms of Leishmania amazonensis; assay type: toxicity; conditions: read-out: Ratio CC50/IC50
Method in brief: (§2)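 Selectivity index calculated as CC50 in J774-A1 macrophages (48 h MTT) divided by IC50 for L. amazonensis promastigotes or axenic amastigotes (72 h XTT/PMS).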

Leishmania amazonensis [6] = test: Antileishmanial activity against axenic amastigote forms of Leishmania amazonensis after 72 hrs by XTT/PMS dye based spectrophotometric analysis; assay type: functional, organism-based; method in brief: as §1
[7] = Selectivity index, ratio of CC50 for mouse J774A1 cells to IC50 for axenic amastigote forms of Leishmania amazonensis; assay type: toxicity; conditions: read-out: Ratio CC50/IC50; method in brief: as §2
[8] = Selectivity index, ratio of CC50 for mouse J774.G8 cells to IC50 for promastigote forms of Leishmania amazonensis MHOM/BR/75/Josefa; assay type: toxicity; conditions: read-out: Ratio CC50/IC50
Leishmania amazonensis [9] = test: Induction of ultrastructural alteration in promastigote forms of Leishmania amazonensis assessed as ultrastructural alteration in mitochondrial membrane at 6.2 uM after 24 hrs by transmission electron microscopic analysis; assay type: functional, organism-based
Method in brief: (§3)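 Promastigotes (1 x 10^6/mL) exposed to 6.2 μM for 24, 48 or 72 h at 25 °C alongside untreated controls. Fixed in 2.5% glutaraldehyde in 0.1 M cacodylate buffer. For TEM, post-fixed 1 h in 1% OsO4 with 0.8% potassium ferrocyanide in cacodylate buffer. For SEM, samples were gold-coated before viewing.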

Leishmania amazonensis [10] = test: Induction of ultrastructural alteration in promastigote forms of Leishmania amazonensis assessed as ultrastructural alteration in plasma membrane at 6.2 uM after 24 hrs by transmission electron microscopic analysis; assay type: functional, organism-based; method in brief: as §3
Leishmania amazonensis [11] = test: Induction of ultrastructural alteration in promastigote forms of Leishmania amazonensis assessed as formation of storage-lipid bodies at 6.2 uM after 48 hrs by transmission electron microscopic analysis; assay type: functional, organism-based; method in brief: as §3
Leishmania amazonensis [12] = test: Induction of ultrastructural alteration in promastigote forms of Leishmania amazonensis assessed as formation of mitochondrial swelling at 6.2 uM after 48 hrs by transmission electron microscopic analysis; assay type: functional, organism-based; method in brief: as §3
Leishmania amazonensis [13] = test: Induction of ultrastructural alteration in promastigote forms of Leishmania amazonensis assessed as alteration in plasma membrane at 6.2 uM after 48 hrs by transmission electron microscopic analysis; assay type: functional, organism-based; method in brief: as §3
Leishmania amazonensis [14] = test: Induction of ultrastructural alteration in promastigote forms of Leishmania amazonensis assessed as alteration in flagellar pocket with vacuoles at 6.2 uM after 72 hrs by transmission electron microscopic analysis; assay type: functional, organism-based; method in brief: as §3
Leishmania amazonensis [15] = test: Induction of ultrastructural alteration in promastigote forms of Leishmania amazonensis assessed as formation of mitochondrial swelling at 6.2 uM after 72 hrs by transmission electron microscopic analysis; assay type: functional, organism-based; method in brief: as §3
Leishmania amazonensis [16] = test: Induction of morphological alteration in promastigote forms of Leishmania amazonensis assessed as cell rounding at 6.2 uM after 24 to 72 hrs by scanning electron microscopic analysis; assay type: functional, organism-based; method in brief: as §3
Leishmania amazonensis [17] = test: Induction of morphological alteration in promastigote forms of Leishmania amazonensis assessed as reduction in cell volume at 6.2 uM after 24 to 72 hrs by scanning electron microscopic analysis; assay type: functional, organism-based; method in brief: as §3
Leishmania amazonensis [18] = test: Induction of ROS generation in promastigote forms of Leishmania amazonensis at IC50 after 24 hrs by H2DCFDA staining based spectrofluorometric analysis relative to control; assay type: functional
Leishmania amazonensis [19] = test: Induction of ROS generation in promastigote forms of Leishmania amazonensis at IC90 after 24 hrs by H2DCFDA staining based spectrofluorometric analysis relative to control; assay type: functional
Leishmania amazonensis [20] = test: Induction of lipid body storage in promastigote forms of Leishmania amazonensis at IC50 after 24 hrs by nile red staining based fluorescence assay relative to control; assay type: functional
Leishmania amazonensis [21] = test: Induction of lipid body storage in promastigote forms of Leishmania amazonensis at IC90 after 24 hrs by nile red staining based fluorescence assay relative to control; assay type: functional
Leishmania amazonensis [22] = test: Induction of ROS generation in promastigote forms of Leishmania amazonensis at IC50 to IC90 uM after 24 hrs in presence of NAC by H2DCFDA staining based spectrofluorometric analysis; assay type: functional, organism-based

SMILES	IC50 (Leishmania amazonensis [1])	CC50 at 48 h [4]	selectivity ratio [5]	further results
CC(C)Nc1nc(NCCNC(=O)c2cc3c([nH]c4ccccc43)c(-c3ccccc3Cl)n2)nc(NC(C)C)n1	> 100 µM	–	–	–
COc1ccc(-c2nc(C(=O)NCc3ccccc3)cc3c2[nH]c2ccccc23)cc1	–	–	–	IC50 (Leishmania amazonensis [2]): 2.6 µM; IC50 (Leishmania amazonensis [3]): 1 µM
CC(C)Nc1nc(NCCNC(=O)c2cc3c([nH]c4ccccc43)c(-c3cccc([N+](=O)[O-])c3)n2)nc(NC(C)C)n1	44.6 µM	86.3 µM	1.9	–
CC(C)Nc1nc(NCCNC(=O)c2cc3c([nH]c4ccccc43)c(-c3ccc(F)cc3)n2)nc(NC(C)C)n1	> 100 µM	–	–	–
O=C(NCCNc1nc(Cl)nc(Cl)n1)c1cc2c([nH]c3ccccc32)c(-c2ccc(F)cc2)n1	> 100 µM	–	–	–
CC(C)Nc1nc(NCCNC(=O)c2cc3c([nH]c4ccccc43)c(-c3ccccc3)n2)nc(NC(C)C)n1	7.5 µM	98.1 µM	13.1	IC50 (Leishmania amazonensis [6]): 35 µM; selectivity ratio [7]: 2.8
O=C(NNc1nc(Cl)nc(Cl)n1)c1cc2c([nH]c3ccccc32)c(-c2ccc(F)cc2)n1	> 100 µM	–	–	–
O=C(NNc1nc(Cl)nc(Cl)n1)c1cc2c([nH]c3ccccc32)c(-c2ccccc2)n1	43.3 µM	94.5 µM	2.2	IC50 (Leishmania amazonensis [6]): 1.1 µM; selectivity ratio [7]: 85.9
O=C(NCCNc1nc(NC2CCCCC2)nc(NC2CCCCC2)n1)c1cc2c([nH]c3ccccc32)c(-c2ccccc2)n1	> 100 µM	–	–	–
O=C(NNc1nc(Cl)nc(Cl)n1)c1cc2c([nH]c3ccccc32)c(-c2ccccc2Cl)n1	34.1 µM	22 µM	0.6	–
CN1CCN(c2nc(NCCNC(=O)c3cc4c([nH]c5ccccc54)c(-c4ccccc4)n3)nc(N3CCN(C)CC3)n2)CC1	> 100 µM	–	–	–
CC(C)Nc1nc(NNC(=O)c2cc3c([nH]c4ccccc43)c(-c3ccccc3)n2)nc(NC(C)C)n1	39.7 µM	103 µM	2.6	IC50 (Leishmania amazonensis [6]): 32.5 µM; selectivity ratio [7]: 3.16
O=C(NCCNc1nc(Cl)nc(Cl)n1)c1cc2c([nH]c3ccccc32)c(-c2cccc([N+](=O)[O-])c2)n1	5.1 µM	83.1 µM	16.3	IC50 (Leishmania amazonensis [6]): 1.1 µM; selectivity ratio [7]: 75.5
O=C(NCCNc1nc(Cl)nc(Cl)n1)c1cc2c([nH]c3ccccc32)c(-c2ccccc2Cl)n1	7.6 µM	28.5 µM	3.8	–
O=C(NCCNc1nc(Cl)nc(Cl)n1)c1cc2c([nH]c3ccccc32)c(-c2ccccc2)n1	30.9 µM	135 µM	4.4	IC50 (Leishmania amazonensis [6]): 1.9 µM; selectivity ratio [7]: 70.8
O=C(NCCNc1nc(N2CCOCC2)nc(N2CCOCC2)n1)c1cc2c([nH]c3ccccc32)c(-c2ccccc2)n1	> 100 µM	–	–	–
COc1ccc(-c2nc(C(=O)NCCNc3nc(Cl)nc(Cl)n3)cc3c2[nH]c2ccccc23)cc1	67.5 µM	201 µM	3	IC50 (Leishmania amazonensis [6]): 1 µM; selectivity ratio [7]: 201
CC(C)Nc1nc(NNC(=O)c2cc3c([nH]c4ccccc43)c(-c3ccccc3Cl)n2)nc(NC(C)C)n1	> 100 µM	–	–	–
NNc1nc(NN)nc(NCCNC(=O)c2cc3c([nH]c4ccccc43)c(-c3ccccc3)n2)n1	> 100 µM	–	–	–
CCCCNC(=O)c1cc2c([nH]c3ccccc32)c(-c2ccc(OC)cc2)n1	–	–	–	IC50 (Leishmania amazonensis [2]): 0.25 µM; selectivity ratio [8]: 2080
COc1ccc(-c2nc(C(=O)NNc3nc(Cl)nc(Cl)n3)cc3c2[nH]c2ccccc23)cc1	> 100 µM	–	–	–
COc1ccc(-c2nc(C(=O)NCCNc3nc(NC(C)C)nc(NC(C)C)n3)cc3c2[nH]c2ccccc23)cc1	6.2 µM	146 µM	23.5	IC50 (Leishmania amazonensis [6]): 1.2 µM; selectivity ratio [7]: 121; Activity (Leishmania amazonensis [9]): Active; Activity (Leishmania amazonensis [10]): Active; Activity (Leishmania amazonensis [11]): Active; Activity (Leishmania amazonensis [12]): Active; Activity (Leishmania amazonensis [13]): Active; Activity (Leishmania amazonensis [14]): Active; Activity (Leishmania amazonensis [15]): Active; Activity (Leishmania amazonensis [16]): Active; Activity (Leishmania amazonensis [17]): Active; Activity (Leishmania amazonensis [18]): 81.9%; Activity (Leishmania amazonensis [19]): 184.8%; Activity (Leishmania amazonensis [20]): 9%; Activity (Leishmania amazonensis [21]): 428.6%; Activity (Leishmania amazonensis [22]): Active
CCCCCCCCCCCCCCCCOP(=O)([O-])OCC[N+](C)(C)C [MILTEFOSINE]	18.5 µM	40.5 µM	2.2	IC50 (Leishmania amazonensis [6]): 2.4 µM; selectivity ratio [7]: 16.9
CC(C)Nc1nc(NNC(=O)c2cc3c([nH]c4ccccc43)c(-c3ccc(F)cc3)n2)nc(NC(C)C)n1	43.4 µM	50 µM	1.2	–
O=C(NCCCCCCNc1nc(Cl)nc(Cl)n1)c1cc2c([nH]c3ccccc32)c(-c2ccccc2)n1	> 100 µM	–	–	–
COc1ccc(-c2nc(C(=O)NNc3nc(NC(C)C)nc(NC(C)C)n3)cc3c2[nH]c2ccccc23)cc1	> 100 µM	–	–	–
O=C(NCCNc1nc(NCc2ccccc2)nc(NCc2ccccc2)n1)c1cc2c([nH]c3ccccc32)c(-c2ccccc2)n1	> 100 µM	–	–	–
